Measurements as given in ChEMBL document CHEMBL1125797, “Synthesis, characterization and myocardial uptake of cationic bis(arene)technetium(I) complexes” (J Med Chem, 1991).

Legend:
Rattus norvegicus [1] = organism: Rattus norvegicus; test: (§1) The compound was tested for the plasma binding in rat; format: ADME, organism-based
[2] = Plasma protein binding (human); format: ADME, cell-free
In short: (§2)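 Test substance (0.02 mL) was added to 1.0 mL of heparinized fresh human plasma and incubated about 15 min. Duplicate samples were passed through Sephadex G-25 desalting columns by centrifugation. Eluate and gel were γ-counted for 1 min or to 1% σ error. % bound = net cpm eluate / net cpm (eluate + gel) × 100.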

Rattus norvegicus [3] = test: Biodistribution of compound in rat blood after 5 min of administration.; format: ADME, organism-based; conditions: in vivo
In short: (§3)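 Female Sprague-Dawley rats (150–200 g) received the complex in normal saline (~12.5 μCi/mL) through a lateral tail vein at ~25 μCi/kg. Rats were killed by cervical dislocation 5 min after injection. Tissues were washed with saline, blotted, weighed and γ-counted to give percent injected dose/g tissue.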

Rattus norvegicus [4] = test: Biodistribution of compound in rat heart after 5 min of administration.; format: ADME, organism-based; conditions: in vivo; in short: as §3
Rattus norvegicus [5] = test: Biodistribution of compound in rat kidney after 5 min of administration.; format: ADME, organism-based; conditions: in vivo; in short: as §3
Rattus norvegicus [6] = test: Biodistribution of compound in rat lung after 5 min of administration.; format: ADME, organism-based; conditions: in vivo; in short: as §3
[7] = (§4) Biodistribution of compound in rat muscle after 5 min of administration.; format: ADME, organism-based, Muscle tissue; conditions: in vivo; in short: as §3
Rattus norvegicus [8] = test: Biodistribution of compound in rat brain after 5 min of administration; format: ADME, organism-based; conditions: in vivo
Rattus norvegicus [9] = test: Biodistribution of compound in rat liver after 5 min of administration.; format: ADME, organism-based; conditions: in vivo; in short: as §3
Rattus norvegicus [10] = test: as §4; format: ADME, organism-based, Muscle tissue; conditions: in vivo; in short: as §3
Rattus norvegicus [11] = test: Biodistribution of compound in rat blood after 5 min of administration; format: ADME, organism-based; conditions: in vivo
In short: as §3, with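 “the 99mTc” for “the”, “via” for “through”, “They” for “Rats”, “γ-counted, and the read-out was” for “γ-counted to give”, “dose per g” for “dose/g”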

Rattus norvegicus [12] = test: Biodistribution of compound in rat heart after 5 min of administration; format: ADME, organism-based; conditions: in vivo
In short: as §3, with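 “the 99mTc” for “the”, “via” for “through”, “They” for “Rats”, “γ-counted, and the read-out was” for “γ-counted to give”, “dose per g” for “dose/g”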

Rattus norvegicus [13] = test: Biodistribution of compound in rat kidney after 5 min of administration; format: ADME, organism-based; conditions: in vivo
In short: as §3, with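 “the 99mTc” for “the”, “via” for “through”, “They” for “Rats”, “γ-counted, and the read-out was” for “γ-counted to give”, “dose per g” for “dose/g”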

Rattus norvegicus [14] = test: Biodistribution of compound in rat liver after 5 min of administration; format: ADME, organism-based; conditions: in vivo
In short: as §3, with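 “the 99mTc” for “the”, “via” for “through”, “They” for “Rats”, “γ-counted, and the read-out was” for “γ-counted to give”, “dose per g” for “dose/g”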

Rattus norvegicus [15] = test: Biodistribution of compound in rat lung after 5 min of administration; format: ADME, organism-based; conditions: in vivo
In short: (§5)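 Rats received the 99mTc complex in normal saline (~12.5 μCi/mL) by lateral tail vein injection at ~25 μCi/kg and were killed by cervical dislocation at the stated time. Tissues were washed with saline, blotted, weighed and γ-counted to give percent injected dose/g. Time-course values are averages of male and female rats.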

Rattus norvegicus [16] = test: (§6) Biodistribution of compound in rat muscle after 5 min of administration; format: ADME, organism-based, Muscle tissue; conditions: in vivo; in short: as §3
Homo sapiens = organism: Homo sapiens; test: The compound was tested for the plasma binding in human.; format: functional; in short: as §2
Rattus norvegicus [17] = organism: Rattus norvegicus; test: as §1; format: functional
In short: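 Plasma protein binding was measured in rat plasma samples collected during the rat biodistribution studies, after tail vein injection of the 99mTc complex in saline (~25 μCi/kg).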

[18] = The compound was tested for the plasma binding in human; format: ADME, cell-free
In short: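 Fresh heparinized human plasma (1.0 mL, obtained daily) was spiked with 0.02 mL test solution and incubated about 15 min. Duplicate samples went through saline-equilibrated Sephadex G-25 desalting columns by centrifugation. Eluate and gel were γ-counted for 1 min or to 1% σ error. % bound = net cpm eluate / net cpm (eluate + gel) × 100.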

[19] = as §6; format: ADME, organism-based, Muscle tissue; conditions: in vivo; in short: as §5

Plasma binding (Rattus norvegicus [1]) [%]	Plasma binding [2] [%]	Dose/g (Rattus norvegicus [3]) [%]	Dose/g (Rattus norvegicus [4]) [%]	Dose/g (Rattus norvegicus [5]) [%]	Dose/g (Rattus norvegicus [6]) [%]	Dose/g [7] [%]	Dose/g (Rattus norvegicus [8]) [%]	Dose/g (Rattus norvegicus [9]) [%]	Dose/g (Rattus norvegicus [10]) [%]	Dose/g (Rattus norvegicus [16]) [%]	PPB (Homo sapiens) [%]	PPB (Rattus norvegicus [17]) [%]	Substance	Dose/g (Rattus norvegicus [11]) [%]	Dose/g (Rattus norvegicus [12]) [%]	Dose/g (Rattus norvegicus [13]) [%]	Dose/g (Rattus norvegicus [14]) [%]	Dose/g (Rattus norvegicus [15]) [%]	Plasma binding [18] [%]	Dose/g [19] [%]
34	84	0.16	2.6	12	1	0.55	0.02	1					BIS(DODECAHYDROTRIPHENYLENE) TECHNETIUM							
50	84	0.4	1.3	10	5.7	0.33	0.06	8.4					BIS(HEXAETHYLBENZENE) TECHNETIUM							
57	72	0.16	3	6.2	1.2	0.55	0.03	0.79					BIS(HEXAMETHYLBENZENE)TECHNETIUM							
27	90	0.23	4	6	1.4			0.45	0.82				BIS(TETRAHYDROACENAPHTHENE) TECHNETIUM							
										0.069			BIS(TOLUENE)TECHNETIUM [listing 1 of 2 here]	0.2	0.22	3.4	2.6	0.51		
											11	8.9	BIS(TOLUENE)TECHNETIUM [listing 2 of 2 here]							
23	27	0.09	1.5	9.3	1	0.49	0.02	1					BIS(TRINDAN) TECHNETIUM							
81	95	0.49	3.3	5	2.5	0.56	0.06	1.2					Bis(1,1,4,6,7-pentamethylindane)technetium							
75	94	0.35	3.4	6.4	1.5	0.66	0.04	0.73					Bis(1,1,4,6-tetramethylindane)technetium							
32	35	0.16	1.8	9.1	0.9	0.48	0.02	0.79					Bis(1,2,3,4,5,6,7,8-octahydroanthracene)technetium							
22	46	0.094	2.4	8.2	1.1			0.73	0.66				Bis(1,2,3,4-tetramethylbenzene)technetium							
											36	21	Bis(1,2,3,5-tetramethylbenzene)technetium							
6.6										0.27			Bis(1,2,3-trimethylbenzene)technetium	0.13	1	9	1	0.66	24	
21	84	0.1	3	7.8	1.3	0.58	0.03	0.62					Bis(1,2-diethylbenzene)technetium							
48	83	0.24	2.8	7.3	1.1	0.63	0.04	1.4					Bis(1,3,5-triethylbenzene)technetium							
19	64	0.09	2.8	5.1	1.2	0.64	0.03	0.46					Bis(1,3-diethylbenzene)technetium							
16	60	0.13	3.8	5.4	1.4	0.66	0.03	0.58					Bis(1,4-diethylbenzene)technetium							
27	75	0.16	2.5	5	1.1			0.42	0.56				Bis(1-methyl-(2-propyl)benzene)technetium							
54	57	0.12	3.6	8.4	1.4	0.42	0.03	0.66					Bis(4,6-dimethylindane)technetium							
18	80	0.18	3.2	6.5	1.3			0.38	0.7				Bis(5-isopropyl-m-xylene)technetium							
													Bis(m-xylene)technetium	0.1	0.47	8	2	0.59		0.17
													Bis(toluene)technetium [listing 1 of 2 here]	0.2	0.22	3.4	2.6	0.51		0.069

Substance	Plasma binding (Rattus norvegicus [1]) [%]	Plasma binding [2] [%]	Dose/g (Rattus norvegicus [3]) [%]	Dose/g (Rattus norvegicus [4]) [%]	Dose/g (Rattus norvegicus [5]) [%]	Dose/g (Rattus norvegicus [6]) [%]	Dose/g [7] [%]	Dose/g (Rattus norvegicus [8]) [%]	Dose/g (Rattus norvegicus [9]) [%]	Dose/g (Rattus norvegicus [10]) [%]	Dose/g (Rattus norvegicus [16]) [%]	PPB (Homo sapiens) [%]	PPB (Rattus norvegicus [17]) [%]	Dose/g (Rattus norvegicus [11]) [%]	Dose/g (Rattus norvegicus [12]) [%]	Dose/g (Rattus norvegicus [13]) [%]	Dose/g (Rattus norvegicus [14]) [%]	Dose/g (Rattus norvegicus [15]) [%]	Plasma binding [18] [%]	Dose/g [19] [%]
BIS(INDAN)TECHNETIUM	6.8	17	0.077	1.1	11	0.98			1.7	0.23										
BIS(PENTAMETHYLBENZENE) TECHNETIUM	57	55	0.14	3.5	5.5	1.6	0.66	0.02	0.45											
Bis(1,2,3,4-tetrahydronaphthalene)technetium	5.8	51	0.24	2.6	9.1	1			0.65	0.51										
Bis(1,2,4,5-tetramethylbenzene)technetium	18	42	0.28	2.3	9.8	1.3	0.72	0.02	0.9											
Bis(1,2,4-trimethylbenzene)technetium	12										0.32			0.38	1.4	7	0.8	0.78	20	
Bis(1,3,5-tri-tert-butylbenzene)technetium	60	81	0.49	1	8	1.3	0.38	0.04	2											
Bis(toluene)technetium [listing 2 of 2 here]												11	8.9							
